Test results reported in ChEMBL document CHEMBL5154635, “Expedited Approach toward the Rational Design of Noncovalent SARS-CoV-2 Main Protease Inhibitors” (J Med Chem, 2022).

How the values were obtained:
[1] = Cytotoxicity against African green monkey Vero E6 cells assessed as cell viability incubated for 5 days by neutral red uptake based microplate reader method; assay type: toxicity, Vero C1008; settings: chlorocebus sabaeus, time 5 day
How it was run: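 Vero E6 cells seeded and grown for 24 h, then washed. Serial compound dilutions added in serum-free medium for 5 days at 37 °C. Neutral red (40 μg/mL) taken up for 2–4 h, with absorbance read at 540 nm. CC50 from variable-slope dose-response fit.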

[2] = test system: SARS-CoV-2; assay: Antiviral activity against SARS-Cov-2 USA-WA1/2020 isolate infected in African green monkey Vero E6 cells measured after 48 hrs of postinfection by immunofluorescence assay; assay type: functional, organism-based; settings: Severe acute respiratory syndrome coronavirus 2, USA-WA1/2020, Vero C1008, 48 h
[3] = target: Replicase polyprotein 1ab (Severe acute respiratory syndrome coronavirus 2, UniProt P0DTD1); assay: Non-covalent inhibition of SARS-Cov-2 -Mpro incubated for 30 mins using FRET substrate measured for 1 hr by FRET-based enzymatic assay
[4] = Covalent inhibition of Enterovirus-A17 2Apro incubated for 30 mins using FRET substrate measured for 1 hr by FRET-based enzymatic assay
How it was run: (§1)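 Reaction started with the corresponding peptide FRET substrate (final 10 μM) and read at ex 360/em 460 nm at 30 °C for 1 h. Initial velocity taken by linear regression over the first 15 min.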

[5] = Covalent inhibition of HCoV-OC43 -Mpro incubated for 30 mins using FRET substrate measured for 1 hr by FRET-based enzymatic assay; set-up: species or system unidentified human coronavirus
[6] = Covalent inhibition of SARS-Cov -Mpro incubated for 30 mins using FRET substrate measured for 1 hr by FRET-based enzymatic assay; set-up: species or system Severe acute respiratory syndrome-related coronavirus
[7] = Covalent inhibition of Enterovirus-A17 3Cpro incubated for 30 mins using FRET substrate measured for 1 hr by FRET-based enzymatic assay; how it was run: as §1
[8] = target: Procathepsin L (Homo sapiens, UniProt P07711); assay: Covalent inhibition of Cathepsin L (unknown origin) incubated for 30 mins using FRET substrate measured for 1 hr by FRET-based enzymatic assay
[9] = Covalent inhibition of MERS-CoV -Mpro incubated for 30 mins using FRET substrate measured for 1 hr by FRET-based enzymatic assay; set-up: species or system Middle East respiratory syndrome-related coronavirus
[10] = Covalent inhibition of Enterovirus-D68 3Cpro incubated for 30 mins using FRET substrate measured for 1 hr by FRET-based enzymatic assay; how it was run: as §1
[11] = target: T1, Calpain-1 catalytic subunit (Homo sapiens, UniProt P07384); assay: Covalent inhibition of Calpain 1 (unknown origin) incubated for 1 hr by FRET-based enzymatic assay
T1 sequence (P07384 whole entry): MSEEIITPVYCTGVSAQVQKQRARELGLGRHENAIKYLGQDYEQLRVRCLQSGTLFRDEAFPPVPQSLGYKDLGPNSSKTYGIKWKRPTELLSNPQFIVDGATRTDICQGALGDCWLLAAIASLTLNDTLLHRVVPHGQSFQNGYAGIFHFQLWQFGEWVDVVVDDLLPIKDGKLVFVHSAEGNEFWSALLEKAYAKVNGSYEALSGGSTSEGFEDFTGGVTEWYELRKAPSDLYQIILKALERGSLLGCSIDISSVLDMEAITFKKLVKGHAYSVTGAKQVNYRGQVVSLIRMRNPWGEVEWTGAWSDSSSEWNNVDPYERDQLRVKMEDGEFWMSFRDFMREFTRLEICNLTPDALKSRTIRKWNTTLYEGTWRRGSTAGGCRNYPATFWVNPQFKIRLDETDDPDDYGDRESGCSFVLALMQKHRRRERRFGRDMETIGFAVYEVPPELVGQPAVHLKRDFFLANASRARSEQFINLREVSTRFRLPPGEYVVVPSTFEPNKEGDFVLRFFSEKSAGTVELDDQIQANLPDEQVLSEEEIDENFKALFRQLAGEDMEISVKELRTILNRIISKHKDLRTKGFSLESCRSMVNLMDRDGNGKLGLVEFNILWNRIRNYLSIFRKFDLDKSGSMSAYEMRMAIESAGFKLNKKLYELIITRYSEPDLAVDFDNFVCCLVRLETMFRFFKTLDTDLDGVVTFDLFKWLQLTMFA
How it was run: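 Calpain 1 in buffer of 50 mM HEPES, 50 mM NaCl, 10 mM DTT and 5 mM CaCl2 (pH 7.5), with test compound at serial concentrations. The reaction is started with N-succinyl-Leu-Leu-Val-Tyr-AMC (4 mM stock). Fluorescence (ex 360, em 460 nm) is read for 1 h at 30 °C.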

[12] = Covalent inhibition of Enterovirus-D68 2Apro incubated for 30 mins using FRET substrate measured for 1 hr by FRET-based enzymatic assay; how it was run: as §1
[13] = Selectivity Index, ratio of CC50 for african green monkey vero E6 cells to EC50 for antiviral activity against SARS-Cov-2 USA-WA1/2020 isolate infected in African green monkey Vero E6 cells; assay type: toxicity, Vero C1008; settings: read-out: Ratio CC50/EC50

Sequence of Procathepsin L (P07711 whole entry): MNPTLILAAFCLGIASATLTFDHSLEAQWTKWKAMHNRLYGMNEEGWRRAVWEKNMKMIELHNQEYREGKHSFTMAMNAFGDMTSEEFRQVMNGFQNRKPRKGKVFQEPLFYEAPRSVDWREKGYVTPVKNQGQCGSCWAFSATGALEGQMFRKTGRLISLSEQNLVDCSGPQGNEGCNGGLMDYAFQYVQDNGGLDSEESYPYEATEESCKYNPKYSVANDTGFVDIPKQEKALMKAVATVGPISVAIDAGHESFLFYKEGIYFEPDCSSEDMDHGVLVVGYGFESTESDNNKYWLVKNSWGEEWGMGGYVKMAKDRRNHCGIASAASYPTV

Compound: CC(C)(C)NC(=O)C(c1cccnc1)N(C(=O)c1ccco1)c1ccc(C(C)(C)C)cc1 (stereo unspecified)
- CC50 at 120 h [1]: > 125 µM
- EC50 [2]: > 20 µM

Compound: CC(C)(C)NC(=O)C(c1cnccn1)N(C(=O)c1ccco1)c1ccc(C(C)(C)C)cc1 (stereo unspecified)
- CC50 at 120 h [1]: 138 µM

Compound: CC(C)(C)NC(=O)C(c1c[nH]cn1)N(C(=O)c1ccco1)c1ccc(C(C)(C)C)cc1 (stereo unspecified)
- IC50 [3]: > 20 µM

Compound: CC(C)C[C@H](NC(=O)OCc1ccccc1)C(=O)N[C@@H](C[C@@H]1CCNC1=O)C(O)S(=O)(=O)O (stereo partly specified)
- IC50 [4]: > 50 µM
- IC50 [5]: ≤ 0.16 µM
- IC50 [6]: ≤ 0.16 µM
- IC50 [7]: ≤ 0.16 µM
- IC50 [8]: ≤ 0.074 µM
- IC50 [9]: ≤ 0.16 µM
- IC50 [10]: ≤ 0.16 µM
- IC50 [11]: ≤ 0.074 µM
- EC50 [2]: 1.51 µM
- IC50 [12]: > 50 µM

Compound: CC(C)(C)NC(=O)C(c1cncnc1)N(C(=O)c1ccco1)c1ccc(C(C)(C)C)cc1 (stereo unspecified)
- IC50 [3]: > 20 µM

Compound: C[C@H](NC(=O)C(c1cccnc1)N(C(=O)c1ccco1)c1ccc(-c2cccs2)cc1)c1ccccc1 (stereo partly specified)
- CC50 at 120 h [1]: 89.6 µM
- IC50 [3]: 0.56 µM

Compound: O=C(NC1CCCC1)C(c1cccnc1)N(C(=O)c1ccco1)c1ccc(-c2ccccc2)cc1 (stereo unspecified)
- CC50 at 120 h [1]: > 200 µM
- IC50 [3]: 4.1 µM

Compound: C[C@H](NC(=O)C(c1cccnc1)N(C(=O)c1ccno1)c1ccc(C2CCCCC2)cc1)c1ccccc1 (stereo partly specified)
- CC50 at 120 h [1]: 17.5 µM

Compound: C[C@H](NC(=O)C(c1cccnc1)N(C(=O)c1ccco1)c1ccc(-c2ccccn2)cc1)c1ccccc1 (stereo partly specified)
- CC50 at 120 h [1]: 236 µM

Compound: O=C(NC1CCCCC1)C(c1cccnc1)N(C(=O)c1ccco1)c1ccc(-c2ccccc2)cc1 (stereo unspecified)
- CC50 at 120 h [1]: 53.5 µM

Compound: O=C(NC1CC1)C(c1cccnc1)N(C(=O)c1ccco1)c1ccc(-c2ccccc2)cc1 (stereo unspecified)
- IC50 [3]: 12.1 µM

Compound: C[C@H](NC(=O)C(c1cccnc1)N(C(=O)c1ccco1)c1ccc(C2CCCCC2)cc1)c1ccccc1 (stereo partly specified)
- CC50 at 120 h [1]: 9.61 µM

Compound: Cc1ccc(S(=O)(=O)CNC(=O)C(c2cccnc2)N(C(=O)c2ccco2)c2ccc(C(C)(C)C)cc2)cc1 (stereo unspecified)
- IC50 [3]: > 20 µM

Compound: O=C(NCCCc1ccccc1)C(c1cccnc1)N(C(=O)c1ccco1)c1ccc(-c2ccccc2)cc1 (stereo unspecified)
- selectivity ratio [13]: > 98
- CC50 at 120 h [1]: > 200 µM
- EC50 [2]: 2.04 µM

Compound: CC(C)(C)c1ccc(N(C(=O)c2ccco2)C(C(=O)NC2CCCCC2)c2cccnc2)cc1 (stereo unspecified)
- CC50 at 120 h [1]: 18.2 µM
- IC50 [3]: 2.39 µM

Compound: C[C@H](NC(=O)C(c1cccnc1)N(C(=O)c1ccco1)c1ccc(-c2ccco2)cc1)c1ccccc1 (stereo partly specified)
- CC50 at 120 h [1]: 56.4 µM
